Screens deposited in PubChem BioAssay by several laboratories.
A selection: hits, their analogues and other compounds. The true share with any hit is near 2.1%.
FXIIa inh 1536 – human FXIIa protease inhibitors, primary screen, biochemical, 1536-well. purified FXIIa, Boc-QGR-AMC fluorogenic substrate, 2 h. 0.3% of 220,000 active. inhibition, % at 5 µM. Coagulation factor XII (Homo sapiens), P00748. AID 800, 2007; in the data active = inhibition above about 40%;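 note: 0% = enzyme with no compound and 100% = blank without enzyme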
Thrombin inh – human alpha-thrombin inhibitors, primary screen, counter-screen for coagulation protease inhibitor project, biochemical, 1536-well, fluorogenic AMC substrate | Prothrombin (Homo sapiens), P00734 | Boc-VPR-AMC fluorogenic substrate cleavage | inhibition, % at 5 µM | 0.26% of 220,000 active;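 active = inhibition at or above 40%; inactive = inhibition below 40%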;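 note: 0% = enzyme with no compound and 100% = wells without enzyme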
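System: Human alpha-thrombin protein | Medium: pH 7.5 Tris (50 mM) with NaCl 150 mM, Tween 20 0.05% | Times: Enzyme reaction carried out at room temperature | Detection: AMC fluorescence, 355/460 nm | Evaluation: Percent inhibition scaled between no-compound controls and no-enzyme blanks | Benchmarks: Enzyme without compound as high, wells lacking enzyme as low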
PGE2 EP2 inh – human EP2 receptor antagonists, primary screen, TR-FRET cAMP, C6 glioma cells; AID 1422, 2008; Prostaglandin E2 receptor EP2 subtype (Homo sapiens), P43116; inhibition, % at 25 µM; 0.52% of 260,000 active; C6 glioma cells expressing human EP2; cells stimulated with saturating PGE2;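 active = percent inhibition above 40 after rounding to a whole number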;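 note: rat C6 glioma host cells with rolipram phosphodiesterase inhibitor present; the protocol text gives 20 µM as final concentration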
Target sequence (P43116 whole entry, looked up): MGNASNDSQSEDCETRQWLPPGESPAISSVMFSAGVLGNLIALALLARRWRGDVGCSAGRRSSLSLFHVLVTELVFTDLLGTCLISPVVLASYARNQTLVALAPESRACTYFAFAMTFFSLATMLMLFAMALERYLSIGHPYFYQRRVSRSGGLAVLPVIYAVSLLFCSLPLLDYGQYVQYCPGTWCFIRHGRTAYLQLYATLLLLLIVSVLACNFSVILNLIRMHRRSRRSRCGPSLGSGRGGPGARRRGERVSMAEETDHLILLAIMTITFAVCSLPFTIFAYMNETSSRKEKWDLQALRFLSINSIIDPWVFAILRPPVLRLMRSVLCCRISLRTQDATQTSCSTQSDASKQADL
hK5 inh – human KLK5 protease inhibitors, primary screen, biochemical, 1536-well. Kallikrein-5 (Homo sapiens), Q9Y337. recombinant hK5, fluorogenic AMC substrate cleavage. inhibition, % at 5 µM. 0.59% of 210,000 active. AID 873, 2007;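 active = inhibition of 40% or more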;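 note: 0% = enzyme controls without compound and 100% = no-enzyme blanks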
Target sequence (Q9Y337 67-293 limits assumed): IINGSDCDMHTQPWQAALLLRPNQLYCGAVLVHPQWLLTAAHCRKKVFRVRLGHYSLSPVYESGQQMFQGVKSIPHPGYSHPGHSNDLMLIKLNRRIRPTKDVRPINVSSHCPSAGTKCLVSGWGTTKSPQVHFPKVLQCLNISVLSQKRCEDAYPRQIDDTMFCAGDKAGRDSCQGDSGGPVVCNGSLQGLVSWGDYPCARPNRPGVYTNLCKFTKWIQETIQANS
EP2 modulator – EP2 receptor modulators, cAMP readout, primary screen, cell-based, HTRF cAMP, PGE2 stimulation; 0.83% of 260,000 active; EP2-expressing cells, cAMP HTRF FRET, PGE2 co-stimulation; induction, % at 25 µM; AID 940, 2007; Prostaglandin E2 receptor EP2 subtype (Homo sapiens), P43116;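 active = compounds whose cAMP rise, as percent of the full-agonist control response, exceeds 60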;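 note: rat C6 glioma line stably carrying human EP2 under a CMV promoter; the protocol text gives 20 µM as final concentration; 100% = response of wells given 1 µM PGE2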
FXIa inh – human FXIa protease inhibitors, primary screen, biochemical, 1536-well; purified FXIa, Boc-Glu-Ala-Arg-AMC fluorogenic substrate; inhibition, % at 5 µM; 0.14% of 220,000 active;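 active = inhibition of at least 40%; inactive = inhibition below 40%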;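 note: fluorescence of freed AMC excited at 355 nm; 0% = enzyme without compound and 100% = no enzyme blank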
An asterisk follows results filed as active; nt = no result shown; ! = not active in a repeat.

SMILES	FXIIa inh 1536	Thrombin inh	PGE2 EP2 inh	hK5 inh	EP2 modulator	FXIa inh
CC(C)OC(=O)CNc1n[nH]c(=S)[nH]c1=O	10	-7	101*	4	-30	0
CCCc1cc(-c2n[nH]c(=S)n2CC)cs1	4	-3	17	-4	34	-4
CC(C)CC(=O)Nc1ccccc1N1CCCC1	26	20	6	72*	13	-4
COc1ccc(Nc2nnc(SC(C(=O)Nc3cc(C)ccc3C)c3ccccc3)s2)cc1 (stereo unspecified)	75*	38	7	22	54	30
C=CCn1c(=O)c(C(=O)Nc2ccccc2Br)c(O)c2ccccc21	nt	nt	4	nt	5	nt
COC(=O)CSc1nnc(Cn2cnc3ccccc32)n1C	nt	nt	8	nt	20	nt
CC(=O)NC1CSCC1OC(C)=O (stereo unspecified)	23	32	6	67*	33	10
COC(=O)c1sccc1NC(=O)CSc1cccc(Cl)c1Cl	-15	0	nt	-7	61*	-17
Cn1c(/C(C#N)=C/C2CC=CCC2)nc2ccccc21 (stereo unspecified)	6	7	17	47*	-24	3
COc1ccc(C2=[N+](C)CCn3cccc32)c(OC)c1	69*	25	8	35	-8	5
Oc1ccc(-c2cccc(-c3ccc(O)cc3)n2)cc1	-2	-6	12	47*	-29	-9
CCC(NC(C)C)C(O)c1ccc(O)c(O)c1 (stereo unspecified)	13	0	15	-9	61*	6
Cc1ccc(CCNC(=O)C2CCC(=O)N2Cc2cccnc2)cc1 (stereo unspecified)	16	6	8	47*	33	6
O=c1c2ccccc2sc2ccc(NCCCN3CCOCC3)cc12	nt	nt	26	nt	nt	nt
CN(C)C(=O)CSC1c2ccccc2C(=O)N1c1ccccc1 (stereo unspecified)	11	7	10	78*	2	3
Cn1c(=O)c2c(ncn2CN2CCN(Cn3cnc4c3c(=O)n(C)c(=O)n4C)CC2)n(C)c1=O	nt	nt	46*	nt	6	nt
CCCC(c1nnnn1C1CCCC1)N(Cc1ccco1)Cc1cc2cccc(C)c2[nH]c1=O (stereo unspecified)	nt	nt	9	nt	58	nt
O=C(Oc1ccc2c(=O)c(Cl)coc2c1)c1ccncc1	41*	8	7	-20	26	42*
Clc1ccc2c(N3CCC(CCC4CCN(c5ncnc6cc(Cl)ccc56)CC4)CC3)ncnc2c1	nt	nt	52*	nt	15	nt
O=C(NCc1ccco1)C1CC(c2ccccc2C(F)(F)F)=NO1 (stereo unspecified)	21	21	15	19	1	72*
COCCCn1c(=O)/c(=C\c2ccccc2OC(F)F)s/c1=C(/C#N)C(=O)NC(C)C	11	-9	5	-3	10	6
COc1ccc(OC)c(CN2CCN(C(=O)c3cccc(OC)c3OC)CC2)c1	nt	nt	7	nt	-39	nt
O=S1(=O)N=C(Nc2ccc(O)cc2)c2ccccc21	3	-4	4	-3	2	10
CCCCNC(=O)Cn1cnc2ccc(S(=O)(=O)N3CCC(C)CC3)cc2c1=O	10	2	7	nt	2	3
Cc1cc(C)c2[nH]c(=O)c(C(c3nnnn3C3CCCC3)N3CCCC(C)C3)cc2c1 (stereo unspecified)	nt	nt	7	nt	9	nt
SMILES	FXIIa inh 1536	Thrombin inh	PGE2 EP2 inh	hK5 inh	EP2 modulator	FXIa inh
CCCCCCCCn1c(N2CCN(c3cccc(Cl)c3)CC2)nc2c1c(=O)[nH]c(=O)n2C	22	2	4	2	44	2
CC(=O)C1=C(C)NC(SCC(=O)c2ccc(-c3ccccc3)cc2)=C(C#N)C1c1cccnc1 (stereo unspecified)	13	1	49*	9	-22	-2
Nc1ncnc2c1ncn2C1O[C@H](COP(=O)(O)O)[C@@H](O)[C@H]1O (stereo partly specified)	nt	nt	14	nt	2	nt
CC1Cc2ccccc2N1C(=O)Cn1nc(-c2ccoc2)oc1=O (stereo unspecified)	nt	nt	8	nt	-51	nt
CN(C)CCN(Cc1cccs1)Cc1cn[nH]c1-c1ccc(Cl)cc1	nt	nt	4	nt	-51	nt
COc1ccccc1NC(=O)N(Cc1ccco1)Cc1cc2cc(C)ccc2[nH]c1=O	nt	nt	13	nt	37	nt
CCN1c2ncccc2C(=O)NC12CCN(C(=O)c1cccs1)CC2	nt	nt	9	nt	-46	nt
Cc1cccc(NC(=O)c2ccc(C3SCC(=O)N3CCc3ccccc3)cc2)c1C (stereo unspecified)	11	-1	18	-12	-36	1
O=C(NCCCCc1ccccc1)c1ccc(Br)o1	12	-3	9	0	-67	4
COCCSc1nnc(NC(=O)c2ccc([N+](=O)[O-])cc2)s1	10	-4	8	-2	9	0
O=C(CCc1ccc(O)cc1)c1c(O)cc(O)cc1O	13	4	9	2	-4	2
COc1cc(C(=O)Nc2nc(-c3ccc(Cl)cc3Cl)cs2)cc(OC)c1OC	nt	nt	15	nt	-58	nt
Cc1cc(C2C(C#N)=C(N)Oc3n[nH]c(C)c32)ccc1N1CCCC1 (stereo unspecified)	nt	nt	11	nt	-71	nt
CCOP(=O)(c1ccccc1)c1nc(-c2ccccc2C)oc1NCc1ccccc1 (stereo unspecified)	2	-8	6	-2	47	-4
O=C(CSc1nnc(NC(=O)C23CC4CC(CC(C4)C2)C3)s1)NC1CCCCC1	nt	nt	33	nt	-73	nt
CC(C)c1nc2ccc(Br)cn2c1NC1CCCC1	10	0	0	3	65*	1
Cn1c(CNC(=O)c2ccccc2F)n[nH]c1=S	nt	nt	7	nt	-1	nt
C/C(=N\NC(=O)CCn1nnc2ccccc21)c1cccs1	43*	24	7	19	-4	11
CC1CCN(CC(O)c2ccc3c(c2)CCCN3C(=O)C2CCCC2)CC1 (stereo unspecified)	nt	nt	2	nt	-40	nt
CC1(C)CC(NC(=O)c2ccccc2C(=O)NC2CC(C)(C)NC(C)(C)C2)CC(C)(C)N1	15	12	15	-4	9	0
O=C(Cn1c(-c2ccccn2)nc2ccccc21)N/N=C/c1cccnc1	30	13	2	113*	-25	48*
CCOc1ccc(C(=O)N2CCC(n3nnc4cc(C(F)(F)F)ccc43)CC2)cc1	nt	nt	7	nt	-39	nt
CCCC1COC(Cn2c[n+](CC)cn2)(c2ccc(Cl)cc2Cl)O1 (stereo unspecified)	nt	nt	5	nt	-7	nt
COc1cccc2c1C(=O)c1c(O)c3c(c(O)c1C2=O)C[C@@](O)(C(=O)CO)C[C@H]3O[C@H]1C[C@@H](N)[C@H](O)[C@@H](C)O1.[W]	nt	nt	40*	nt	15	nt
C=CCN=C1S/C(=C/c2cccc([N+](=O)[O-])c2)C(=O)N1CC=C	14	1	9	3	64*	4
